“And” between values parts separate entries of the source, which are not always exact repeats. Equal entries are not always repeated. Marks after values point to notes of the source that are not given here. Blank lines part the entries; values can stand above or below the molecule they belong to.
Experiments:
Type in all cases: in vivo, Japanese CRPC patients
corticosterone = experiment: Pharmacodynamics: serum corticosterone concentration
In short: (§1)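 Serum corticosterone, 11-deoxycorticosterone, testosterone and DHEA-S were measured at baseline and on days 2 and 8 of cycle 1. Abiraterone acetate was given orally once daily after an overnight fast, with no food for ≥1 h after dosing. It was given alone days 1–7, then with prednisone 5 mg twice daily. Results are summarised as change from baseline.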

[1] = system: dehydroepiandrosterone sulfate (DHEA-S); experiment: Pharmacodynamics: serum DHEA-S concentration
In short: as §1

[2] = system: prostate-specific antigen (PSA); experiment: Efficacy: PSA response; settings: for patients who achieved ≥50% PSA decline from baseline at one or more evaluation time points: entire treatment period; for mean percentage change from baseline in PSA levels: week 12
In short: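 Oral abiraterone acetate given once daily in 28-day cycles to chemotherapy-naïve patients on continued LHRH agonist or post-orchiectomy: monotherapy days 1–7 of cycle 1, then with prednisone 5 mg twice daily. PSA measured at screening and day 1 of each cycle. Response was a ≥50% fall from baseline confirmed to persist ≥4 weeks, per PCWG2.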

testosterone = experiment: Pharmacodynamics: serum testosterone concentration
In short: as §1

11-deoxycorticosterone = experiment: Pharmacodynamics: serum 11-deoxycorticosterone concentration
In short: as §1

[3] = Plasma abiraterone acetate and abiraterone pharmacokinetics
In short: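 Venous blood was drawn at predose and 0.5–12 h after dosing on cycle 1 days 1, 7 and 15 (monotherapy days 1–7; prednisone 5 mg twice daily from day 8), plus 24-h and trough samples. Samples were taken on NaF, spun at 1300 g and 4°C for 10 min, and stored at −20°C. Assay was validated LC/MS/MS (LLOQ 0.220 ng/mL). Cmax, tmax and AUC24 came from non-compartmental analysis.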

[4] = system: castration-resistant prostate cancer; experiment: Efficacy: objective tumor response by RECIST
In short: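 Patients with measurable lesions were assessed for objective tumour response by RECIST. Dosing was once-daily oral abiraterone acetate (250, 500 or 1000 mg, the 1000 mg given 1 h premeal or 2 h postmeal) in 28-day cycles, with prednisone 5 mg twice daily added from cycle 1 day 8 onward.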

[5] = Cycle 1 Day 2, 1000 (+2 h) mg (n = 6)
[6] = Cycle 1 Day 2, 1000 (−1 h) mg (n = 6)
[7] = Cycle 1 Day 8, 1000 (+2 h) mg (n = 6)
[8] = Cycle 1 Day 8, 1000 (−1 h) mg (n = 6)

- plasma AA concentrations ([3]; most plasma concentrations, all cohorts, LLOQ 0.220 ng/mL): below the quantification limit
SMILES: CC(=O)O[C@H]1CC[C@@]2(C)C(=CC[C@@H]3[C@@H]2CC[C@]2(C)C(c4cccnc4)=CC[C@@H]32)C1 [Abiraterone acetate]
- Corticosterone, mean (SD) change from baseline (corticosterone; Cycle 1 Day 2, 250 mg (n = 9)): 1097.1 (687.41) ng/dL
- Corticosterone, mean (SD) change from baseline (corticosterone; Cycle 1 Day 2, 500 mg (n = 6)): 2914.8 (1543.83) ng/dL
- Corticosterone, mean (SD) change from baseline (corticosterone; [5]): 4227.3 (2814.68) ng/dL
- Corticosterone, mean (SD) change from baseline (corticosterone; [6]): 1957.2 (1008.74) ng/dL
- Corticosterone, mean (SD) change from baseline (corticosterone; Cycle 1 Day 8, 250 mg (n = 9)): 2015.2 (769.39) ng/dL
- Corticosterone, mean (SD) change from baseline (corticosterone; Cycle 1 Day 8, 500 mg (n = 6)): 4086.5 (2478.82) ng/dL
- Corticosterone, mean (SD) change from baseline (corticosterone; [7]): 6426.2 (2212.64) ng/dL
- Corticosterone, mean (SD) change from baseline (corticosterone; [8]): 5147.8 (1642.75) ng/dL
- DHEA-S, mean (SD) change from baseline ([1]; Cycle 1 Day 2, 250 mg (n = 9)): −19.1 (13.49) ug/dL
- DHEA-S, mean (SD) change from baseline ([1]; Cycle 1 Day 2, 500 mg (n = 6)): −28.3 (24.32) ug/dL
- DHEA-S, mean (SD) change from baseline [1, 5]: −53.3 (34.14) ug/dL
- DHEA-S, mean (SD) change from baseline [1, 6]: −59.7 (49.87) ug/dL
- DHEA-S, mean (SD) change from baseline ([1]; Cycle 1 Day 8, 250 mg (n = 9)): −35.7 (25.51) ug/dL
- DHEA-S, mean (SD) change from baseline ([1]; Cycle 1 Day 8, 500 mg (n = 6)): −38.5 (37.31) ug/dL
- DHEA-S, mean (SD) change from baseline [1, 7]: −76.8 (54.02) ug/dL
- DHEA-S, mean (SD) change from baseline [1, 8]: −95.3 (77.99) ug/dL
- PSA response rate ([2]; 250 mg cohort): 67%
- PSA response rate ([2]; 500 mg cohort, listed as AA): 50%
- PSA response rate ([2]; 1000 (+2 h) mg cohort, listed as AA): 83% and 83.3%
- PSA response rate ([2]; 1000 (−1 h) mg cohort, listed as AA): 67% and 66.7%
- patients with ≥50% PSA decline confirmed to be maintained for at least 4 weeks ([2]; all cohorts): 18/27
- overall PSA response rate ([2]; all cohorts (N = 27), ≥50% decline maintained ≥4 weeks): 67%
- patients from each dose-group with ≥50% PSA reduction ([2]; each dose-group): At least 3 patients
- patients who achieved ≥50% PSA decline from baseline at one or more evaluation time points ([2]; 250 mg): 7 patients
- patients who achieved ≥50% PSA decline from baseline at one or more evaluation time points ([2]; 500 mg): 3 patients
- patients who achieved ≥50% PSA decline from baseline at one or more evaluation time points ([2]; 1000 (+2 h) mg): 5 patients
- patients who achieved ≥50% PSA decline from baseline at one or more evaluation time points ([2]; 1000 (−1 h) mg): 5 patients
- patients who achieved ≥50% PSA decline from baseline at one or more evaluation time points ([2]; all cohorts): 20/27
- mean percentage change from baseline in PSA levels ([2]; 250 mg): −51.2%
- mean percentage change from baseline in PSA levels ([2]; 500 mg): −29.1%
- mean percentage change from baseline in PSA levels ([2]; 1000 mg (+2 h)): −37.6%
- mean percentage change from baseline in PSA levels ([2]; 1000 mg (−1 h)): −60.4%
- Testosterone, mean (SD) change from baseline (testosterone; Cycle 1 Day 2, 250 mg (n = 9)): −3.6 (3.64) ng/dL
- Testosterone, mean (SD) change from baseline (testosterone; Cycle 1 Day 2, 500 mg (n = 6)): −4.8 (3.06) ng/dL
- Testosterone, mean (SD) change from baseline (testosterone; [5]): −7.5 (1.87) ng/dL
- Testosterone, mean (SD) change from baseline (testosterone; [6]): −8.0 (3.22) ng/dL
- Testosterone, mean (SD) change from baseline (testosterone; Cycle 1 Day 8, 250 mg (n = 9)): −6.2 (4.06) ng/dL
- Testosterone, mean (SD) change from baseline (testosterone; Cycle 1 Day 8, 500 mg (n = 6)): −8.2 (3.82) ng/dL
- Testosterone, mean (SD) change from baseline (testosterone; [7]): −9.2 (2.32) ng/dL
- Testosterone, mean (SD) change from baseline (testosterone; [8]): −10.8 (6.21) ng/dL
- mean change from baseline in testosterone levels, range over cohorts (testosterone; day 8 in cycle 1, 250-1000 mg): -10.8 to -6.2 ng/dL
- 11-deoxycorticosterone, mean (SD) change from baseline (11-deoxycorticosterone; Cycle 1 Day 2, 250 mg (n = 8)): 22.9 (10.13) ^† ng/dL
- 11-deoxycorticosterone, mean (SD) change from baseline (11-deoxycorticosterone; Cycle 1 Day 2, 500 mg (n = 6)): 40.3 (16.79) ng/dL
- 11-deoxycorticosterone, mean (SD) change from baseline (11-deoxycorticosterone; [5]): 45.7 (61.09) ng/dL
- 11-deoxycorticosterone, mean (SD) change from baseline (11-deoxycorticosterone; [6]): 36.3 (17.22) ng/dL
- 11-deoxycorticosterone, mean (SD) change from baseline (11-deoxycorticosterone; Cycle 1 Day 8, 250 mg (n = 8)): 45.9 (13.35) ^† ng/dL
- 11-deoxycorticosterone, mean (SD) change from baseline (11-deoxycorticosterone; Cycle 1 Day 8, 500 mg (n = 6)): 78.8 (36.41) ng/dL
- 11-deoxycorticosterone, mean (SD) change from baseline (11-deoxycorticosterone; [7]): 112.3 (65.15) ng/dL
- 11-deoxycorticosterone, mean (SD) change from baseline (11-deoxycorticosterone; [8]): 79.2 (51.53) ng/dL
- patients in whom the disease had progressed (RECIST) ([4]; 250 mg): 1 patients
- patients with stable disease (RECIST) ([4]; 250 mg): 1 patients
- patients with partial response (RECIST) ([4]; 500 mg): 1 patients
- patients with stable disease (RECIST) ([4]; 500 mg): 2 patients
- patients in whom the disease had progressed (RECIST) ([4]; 1000 (+2 h) mg): 1 patients
- patients with partial response (RECIST) ([4]; 1000 (−1 h) mg): 1 patients
- patients with stable disease (RECIST) ([4]; 1000 (−1 h) mg): 2 patients
- patients in whom the disease had progressed (RECIST) ([4]; all cohorts): 2 patients
- patients with partial response (RECIST) ([4]; all cohorts): 2 patients
- patients with stable disease (RECIST) ([4]; all cohorts): 5 patients

- mean Cmax and AUC24 of abiraterone, 2 h postmeal versus 1 h premeal ([3]; 1000 mg cohort, overall): 3.1–6.0 times
- abiraterone Cmax and AUC24, 2 h postmeal versus 1 h premeal ([3]; AA 1000 mg multiple doses): approximately threefold to sixfold
- accumulation index for AUC24 of abiraterone ([3]; irrespective of dose): 1.40–1.69
- accumulation index for Cmax of abiraterone ([3]; irrespective of dose): 1.31–1.74
- time at which steady state of plasma abiraterone was reached ([3]; regardless of dose): ≤ 7 days
SMILES: C[C@]12CC[C@H](O)CC1=CC[C@@H]1[C@@H]2CC[C@]2(C)C(c3cccnc3)=CC[C@@H]12 [abiraterone]

— PMC4462344 (Cancer Science, 2014)
